# Most compounds without a hit are left out; they make up all but 2.5% or so of the library.
# SENP8 block-1: SENP8 protease inhibitors, primary screen, biochemical, luminescence. purified SENP8, Z-RLRGG-aminoluciferin cleavage. inhibition, % at 10 µM. Sentrin-specific protease 8 (Homo sapiens), Q96LD8. hit rate 1.2% among 330,000; in the data active = inhibition above about 50%
# SENP6 block: SENP6 protease inhibitors, primary screen, biochemical, luminescence, uHTS | Sentrin-specific protease 6 (Homo sapiens), Q9GZR1 | Recombinant SENP6 catalytic domain, aminoluciferin luminescence | inhibition, % at 10 µM | hit rate 1.8% among 330,000;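 active = inhibition above about 50% at the single tested dose, limit read from the data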;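 note: plate controls were DMSO wells with enzyme for no effect and DMSO wells lacking enzyme for full effect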
# Target sequence (Q9GZR1 628-1112 limits assumed): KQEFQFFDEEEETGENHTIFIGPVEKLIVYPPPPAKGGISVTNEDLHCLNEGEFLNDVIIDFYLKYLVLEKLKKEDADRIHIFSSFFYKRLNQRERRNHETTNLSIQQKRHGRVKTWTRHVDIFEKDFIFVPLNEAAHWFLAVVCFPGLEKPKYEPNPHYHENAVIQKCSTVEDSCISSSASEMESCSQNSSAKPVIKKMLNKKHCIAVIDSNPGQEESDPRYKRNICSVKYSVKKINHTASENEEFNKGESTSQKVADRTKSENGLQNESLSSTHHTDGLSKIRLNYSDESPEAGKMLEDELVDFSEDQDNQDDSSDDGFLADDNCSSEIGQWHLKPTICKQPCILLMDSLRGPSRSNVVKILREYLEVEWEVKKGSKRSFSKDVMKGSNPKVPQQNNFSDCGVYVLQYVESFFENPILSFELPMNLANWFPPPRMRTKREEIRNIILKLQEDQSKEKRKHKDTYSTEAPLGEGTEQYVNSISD
# SENP8 block-2: human SENP8 protease inhibitors, primary screen, biochemical, fluorescence, Nedd8 protein substrate, uHTS; Sentrin-specific protease 8 (Homo sapiens), Q96LD8; recombinant SENP8; inhibition, % at 20 µM; hit rate 0.64% among 360,000; AID 602440, 2012; in the data active = inhibition mostly above about 40%, no sharp cut-off; inactive = mostly below about 27%
# SENP7 block: SENP7 protease inhibitors, primary screen, biochemical, luminescence, uHTS; inhibition, % at 5 µM; hit rate 1.5% among 330,000; recombinant SENP7, Z-RLRGG-aminoluciferin luminescence, 40 min; Sentrin-specific protease 7 (Homo sapiens), Q9BQF6;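 active = inhibition above about 50% at the single test dose, limit read from the data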;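 note: plate controls were DMSO with enzyme for no effect and no enzyme buffer wells for full effect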
# SENP1 inh: human SENP1 catalytic domain inhibitors, primary screen, biochemical, FRET, uHTS; recombinant SENP1 catalytic domain, CyPet-SUMO1-YPet FRET cleavage; inhibition, % at 10 µM; hit rate 0.21% among 360,000;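 active = inhibition at least 30% at 10 µM, raw YFP signal under a set limit, fluorescence ratio 0.5 to 1.5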;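 note: 0% = enzyme with DMSO and 100% = no enzyme wells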
#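 Test system: hSENP1 catalytic domain, recombinant; Amount: 20 pM final SENP1 enzyme; Medium: Tris pH 8 buffer plus EDTA, NaCl, BME, BSA, NP40, catalase; Schedule: 50 min enzyme reaction, room temperature, light-protected; Technique: FRET fluorescence in CFP and YFP emission channels; Controls: no-enzyme wells low, DMSO-plus-enzyme wells high control.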
# SENP8 conf: SENP8 protease inhibitors, retest, confirmation, biochemical, luminescence, single concentration. inhibition, % at 12.5 µM. shares compounds with SENP7 block. AID 488912, 2010. Recombinant SENP8, Z-RLRGG-aminoluciferin luminescence, 60 min. hit rate 40% among 6,200;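 active = mean inhibition across replicates above about 50%, limit read from the data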
# SENP6 confirm: SENP6 protease inhibitors, confirmation, biochemical, luminescence, single concentration; shares compounds with SENP7 block; recombinant SENP6, Z-RLRGG-aminoluciferin luminescence; inhibition, % at 12.5 µM; hit rate 58% among 6,200; AID 488915, 2010
# SENP7 conf: SENP7 protease inhibitors, retest, confirmation, biochemical, luminescence, single concentration | shares compounds with SENP7 block | recombinant SENP7, Z-RLRGG-aminoluciferin luminescence, 40 min | inhibition, % at 12.5 µM | hit rate 69% among 6,200 | AID 488917, 2010
# Casp3 select: caspase-3 protease inhibitors, confirmation, selectivity assay for SENP inhibitor project, biochemical, single concentration. shares compounds with SENP7 block. purified caspase-3, Z-DEVD-aminoluciferin luminescence, 60 min. inhibition, % at 12.5 µM. hit rate 60% among 6,200. AID 488918, 2010;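 active = mean inhibition above about 50%, limit read from the data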;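 note: plate controls were enzyme with DMSO for no effect and wells without caspase-3 for full effect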
# Luc interf: counter-screen for SENP inhibitors: luminescence interference. Pre-incubated SENP8/Z-RLRGG-aminoluciferin, luciferase luminescence interference. shares compounds with SENP7 block. hit rate 39% among 6,200. inhibition, % at 12.5 µM;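 active = mean inhibition above about 50% when retested at one dose, limit read from the data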;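 note: plate controls were DMSO wells with completed reaction for no effect and substrate without enzyme for full effect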
# Active calls of the source: *; x = not tested or not shown.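 Rule for the calls, unless noted: active = mean inhibition above about 50% in the one-dose retest (limit read from the data); inactive = the rest.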
SMILES,SENP8 block-1,SENP6 block,SENP8 block-2,SENP7 block,SENP1 inh,SENP8 conf,SENP6 confirm,SENP7 conf,Casp3 select,Luc interf
C/C(=N\NC(=O)c1cc2c(s1)CCC(C)C2)c1ccc[nH]1 (stereo not given),5,7,-273,70*,-5,-11,2,81*,59*,13
O=c1[nH]cc(CCCc2ccccc2)c(=O)[nH]1,x,x,-4,x,0,x,x,x,x,x
Cc1nc(N=Nc2ccc(O)cc2)n[nH]1,45,75*,21,58*,1,58*,53*,86*,87*,63*
N#C/C(=C\c1ccc(O)c(Br)c1)C(=O)N1CCCCC1,-1,7,-22,13,-150,x,x,x,x,x
Oc1[nH]c2ccccc2c1N=Nc1nc2ccccc2s1,55*,72*,29,89*,41*,40,32,51*,36,43
O=C(Nc1ccc2c(c1)CCC2)c1ccccc1,82*,84*,4,88*,2,90*,89*,98*,88*,87*
CCOc1ccc2nc(N3CCC(C(=O)N4CCN(C5CCCCC5)CC4)CC3)sc2c1,-3,-14,17,-9,1,x,x,x,x,x
Cc1ccc(NC(=S)Nc2cccc3cnccc23)c(C)c1,87*,95*,-70,77*,-3,7,9,-8,2,-1
Cc1ccc(/C=N/OC(=O)c2nn(C)cc2Cl)cc1,50*,66*,8,66*,-1,-5,21,62*,34,49
O=C(Cn1nc2ccccc2n1)N/N=C/c1cc(Cl)cc([N+](=O)[O-])c1O,x,x,33,x,0,x,x,x,x,x
Cc1nnc(NC(=O)c2cc3ccccc3o2)s1,-5,-2,-14,2,1,x,x,x,x,x
S=C1c2ccccc2CN1c1ccccc1,-8,5,18,2,1,x,x,x,x,x
Cn1c(=O)c2cc(NCc3ccccc3)nnc2n(C)c1=O,80*,81*,-83,5,-25,-3,-2,-5,-4,-8
CCCCNC(=O)/C=C1\Sc2ccccc2NC1=O,-7,11,-224,7,-11,x,x,x,x,x
COc1ccc(/C=N/Nc2cc(N(C)C)nc(N(C)C)n2)cc1,17,80*,-6,72*,0,38,82*,81*,-2,-5
O=[N+]([O-])c1ccc2nc(N3CCCC3)sc2c1,24,27,9,44,-10,x,x,x,x,x
CCCNC(=O)CSc1nnc(-c2ccccc2Br)n1-c1cccc(C(F)(F)F)c1,-4,-3,10,54*,1,-2,0,-4,0,0
C/C(=N\NC(=O)c1nn(C)c(C)c1Br)c1ccc(NC(=O)c2ccoc2C)cc1,-7,41,-8,60*,2,-2,2,0,12,13
CCCC1CC(=O)NC1(C(=O)OCC)C(=O)OCC (stereo not given),x,x,-7,x,2,x,x,x,x,x
CC(NC(=O)COC(=O)c1ccc2c(=O)n3c(nc2c1)CCCCC3)c1ccccc1 (stereo not given),-4,-16,-52,6,-10,x,x,x,x,x
COc1cc(C(=O)N2CCN(c3cccc(C(F)(F)F)c3)CC2)ccc1OCC(=O)N1CCOCC1,x,x,3,x,1,x,x,x,x,x
CCCCN1C(=O)/C(=C2\SC(N3CCCCC3)=NC2=O)c2ccccc21,-7,26,13,11,1,x,x,x,x,x
C=CCN(CC=C)c1cnn(-c2nc3ccccc3[nH]2)c(=O)c1Cl,58*,87*,-226,77*,0,71*,77*,94*,91*,25
CC1CCN(C2=C(NS(=O)(=O)c3ccccc3)C(=O)c3ccccc3C2=O)CC1,17,49,33,17,-1,x,x,x,x,x
CC1CCCCC12NC(=O)N(CC(=O)OCc1cccc(F)c1)C2=O (stereo not given),10,3,-3,-6,0,x,x,x,x,x
SMILES,SENP8 block-1,SENP6 block,SENP8 block-2,SENP7 block,SENP1 inh,SENP8 conf,SENP6 confirm,SENP7 conf,Casp3 select,Luc interf
CNc1nc(-c2ccc(Cl)cc2)cs1,30,62*,10,20,1,54*,58*,82*,51*,26
COc1ccc(-c2csc(N3CCSCC3)n2)cc1,-4,-30,11,-2,2,x,x,x,x,x
Cc1ccc2nc(N3C(=O)CNC3=S)sc2c1,91*,94*,-26,89*,-39,-8,92*,100*,95*,27
O=c1oc(/C=C/c2ccccc2)nc2sc3c(c12)CCC3,21,65*,22,5,-22,-20,-20,-4,17,-5
C[C@H]1COC2=C1C(=O)C(=O)c1c2ccc2c1CCCC2(C)C,x,x,25,x,3,x,x,x,x,x
CCN(C(=O)c1ccncc1)c1c(N)n(Cc2ccccc2)c(=O)[nH]c1=O,-6,-14,-10,-7,-1,x,x,x,x,x
COc1ccc(/C=C/c2nc3sc4c(c3c(=O)o2)CCC4)cc1,9,17,-11,12,9,x,x,x,x,x
N#Cc1c(C(F)(F)F)cc(=O)n2c1[nH]c1ccccc12,71*,83*,-288,2,-27,3,75*,91*,79*,76*
CC(C)(C)c1cnnn1-c1ccc(/C=N/Nc2ccc([N+](=O)[O-])cc2)cc1,64*,41,-100,-7,-25,4,3,-2,-2,-2
O=C(CSc1ccc(-c2nc3ccccc3[nH]2)cn1)Nc1ccc(S(=O)(=O)NC2CC2)cc1,71*,85*,-264,72*,-3,82*,48,98*,56*,86*
COc1ccc([C@H]2CC(=O)C=C(c3ccc4cc[nH]c4c3)C2)cc1,-1,0,-70,5,-18,x,x,x,x,x
CCOc1ccc(S(=O)(=O)NCC(=O)OCc2nnc(-c3ccccc3)o2)cc1,-4,4,-8,1,3,x,x,x,x,x
CCCN(C(=O)c1cc(S(=O)(=O)N(C)c2ccc(OCC)cc2)ccc1C)C1CCS(=O)(=O)C1 (stereo not given),-12,-19,4,6,4,x,x,x,x,x
